Test results from ChEMBL document CHEMBL1949596, “Chromophenazines from the terrestrial Streptomyces sp. Ank 315” (2012).
Calls of active or inactive are those of the source. The calls are words filed in the database; no cut-off is given here.

Legend:
[1] = system: Rhizomucor miehei; test: Antimicrobial activity against Mucor miehei by agar diffusion method; format: functional
How it was run: (§1)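 Pure compounds applied to paper disks at 40 μg/disk and tested by agar diffusion against Bacillus subtilis, Escherichia coli, Staphylococcus aureus and the fungus Mucor miehei (Tü284). Activity was read from the agar plates.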

[2] = system: Staphylococcus aureus; test: Antimicrobial activity against Staphylococcus aureus by agar diffusion method; format: functional, organism-based; how it was run: as §1
[3] = system: Escherichia coli; test: Antimicrobial activity against Escherichia coli by agar diffusion method; format: functional; how it was run: as §1
[4] = system: Bacillus subtilis; test: Antimicrobial activity against Bacillus subtilis by agar diffusion method; format: functional; how it was run: as §1

Row | Structure (SMILES) | Activity [1] | Activity [2] | Activity [3] | Activity [4] | inhibition zone (IZ) [1] | inhibition zone (IZ) [3] | inhibition zone (IZ) [4]
1 | CC(C)=CCc1cc(=O)cc2n(C)c3cccc(C(=O)O)c3nc1-2 | inactive | inactive | inactive | inactive |  |  | 
2 | CC(C)=CCn1c2cc(=O)ccc-2nc2c(C(N)=O)cccc21 | inactive | inactive | inactive | inactive |  |  | 
3 | CC(C)=CCn1c2cc(=O)c3cc(C)ccc3c-2nc2ccccc21 | inactive | inactive | inactive | inactive |  |  | 
4 | CC(C)=CCn1c2cc(=O)c3cc(C)ccc3c-2nc2c(C(=O)O)cccc21 | inactive | inactive | inactive | inactive |  |  | 
5 | CC(C)=CCN1c2ccccc2Nc2c(C(=O)O)cc(C(=O)c3ccccc3)cc21 [CHROMOPHENAZINE D] |  |  |  |  | 10 mm | 10 mm | 10 mm
6 | CC(C)=CCN1c2cc(C(=O)c3ccccc3)ccc2Nc2c(C(N)=O)cc(C(=O)c3ccccc3)cc21 | inactive | inactive | inactive | inactive |  |  | 
